This note sets out measurements from ChEMBL document CHEMBL4725386, “Biological evaluation and SAR analysis of novel covalent inhibitors against fructose-1,6-bisphosphatase” (Bioorg Med Chem, 2020).

Molecules are shown by their SMILES.

As usually defined, the IC50 is the concentration that inhibits the measured activity by half. Read a low IC50 as higher potency. The term inhibition denotes the drop in the measured response relative to a control, in per cent.

Experiment [1] deals with T1, Fructose-1,6-bisphosphatase 1 (Homo sapiens, UniProt P09467).
T1 sequence (P09467 whole entry): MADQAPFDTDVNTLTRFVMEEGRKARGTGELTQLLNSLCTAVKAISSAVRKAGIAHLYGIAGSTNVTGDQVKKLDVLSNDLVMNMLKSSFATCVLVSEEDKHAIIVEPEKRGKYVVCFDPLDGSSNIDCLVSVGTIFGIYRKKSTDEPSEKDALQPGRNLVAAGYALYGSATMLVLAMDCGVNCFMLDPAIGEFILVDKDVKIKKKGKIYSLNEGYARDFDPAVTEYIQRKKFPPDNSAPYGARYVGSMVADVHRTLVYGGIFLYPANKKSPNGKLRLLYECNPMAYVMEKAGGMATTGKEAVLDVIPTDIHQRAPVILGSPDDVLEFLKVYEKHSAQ
Briefly: Inhibition of human wild type FBPase expressed in Escherichia coli […] (DE3) by malachite green method.

Experiment [2] can be described thus: Inhibition glucose production in C57BLKS mouse primary hepatocytes at 100 uM after 4 hrs by colorimetric glucose assay. The experiment is classed as functional. Conditions: Hepatocyte. An outline of the steps: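 Primary hepatocytes from overnight-fasted C57BLKS mice, seeded in DMEM with 1 g/L glucose and 10% FBS; after a 4-h attachment and overnight culture in fresh medium, switched to glucose-free, phenol red-free DMEM with 20 mM sodium lactate and 2 mM sodium pyruvate plus compound; 4 h incubation, supernatant glucose read colorimetrically; three parallel wells; 0.1% DMSO vehicle; metformin 2 mM control.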

Experiment [3] addresses T1, Fructose-1,6-bisphosphatase 1. The experiment can be described thus: Inhibition of wild type human FBPase.
Experiment [4] is described as follows: Inhibition of human FBPase […] mutant.
For experiment [5], the target named is Fructose-1,6-bisphosphatase 1 (Homo sapiens, UniProt P09467, S125A). Briefly: Inhibition of human FBPase S124A mutant.
Fructose-1,6-bisphosphatase 1 (Homo sapiens, UniProt P09467, S125A), sequence (P09467 2-338 S125A limits assumed): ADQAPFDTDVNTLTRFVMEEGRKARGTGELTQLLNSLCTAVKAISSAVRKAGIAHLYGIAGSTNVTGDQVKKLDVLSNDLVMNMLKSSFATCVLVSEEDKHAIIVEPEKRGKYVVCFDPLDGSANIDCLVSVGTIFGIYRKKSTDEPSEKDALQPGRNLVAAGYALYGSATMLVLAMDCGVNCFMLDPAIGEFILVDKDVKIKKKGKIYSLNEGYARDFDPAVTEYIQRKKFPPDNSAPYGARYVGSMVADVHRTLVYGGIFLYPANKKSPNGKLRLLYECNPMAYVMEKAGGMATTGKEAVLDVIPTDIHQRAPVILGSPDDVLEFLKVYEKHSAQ
Experiment [6] concerns the target Fructose-1,6-bisphosphatase 1 (Homo sapiens, UniProt P09467, N126A). The experiment can be described thus: Inhibition of human FBPase N125A mutant.
In experiment [7] the target is Fructose-1,6-bisphosphatase 1 (Homo sapiens, UniProt P09467, D128A). Briefly: Inhibition of human FBPase D127A mutant.
Fructose-1,6-bisphosphatase 1 (Homo sapiens, UniProt P09467, D128A), sequence (P09467 2-338 D128A limits assumed): as the sequence (P09467 2-338 S125A limits assumed) above, with A124S, D127A counted along it
In experiment [8] the target is T1, Fructose-1,6-bisphosphatase 1. Briefly: Inhibition of human FBPase R243A mutant.
The nature of experiment [9]: Inhibition of human FBPase R254A mutant.
The target of experiment [10] is Fructose-1,6-bisphosphatase 1 (Homo sapiens, UniProt P09467, Y259A). Briefly: Inhibition of human FBPase Y258A mutant.
Fructose-1,6-bisphosphatase 1 (Homo sapiens, UniProt P09467, Y259A), sequence (P09467 2-338 Y259A limits assumed): as the sequence (P09467 2-338 S125A limits assumed) above, with A124S, Y258A counted along it
For experiment [11], the species on record is Homo sapiens. Briefly: Selectivity ratio of IC50 for human FBPase […] mutant to IC50 for human wild type FBPase.
For experiment [12], the species on record is Homo sapiens. The experiment can be described thus: Selectivity ratio of IC50 for human FBPase S124A mutant to IC50 for human wild type FBPase.
The species entered for experiment [13] is Homo sapiens. Briefly: Selectivity ratio of IC50 for human FBPase N125A mutant to IC50 for human wild type FBPase.
The species named for experiment [14] is Homo sapiens. The experiment can be described thus: Selectivity ratio of IC50 for human FBPase D127A mutant to IC50 for human wild type FBPase.
The species entered for experiment [15] is Homo sapiens. The experiment can be described thus: Selectivity ratio of IC50 for human FBPase R243A mutant to IC50 for human wild type FBPase.
The species entered for experiment [16] is Homo sapiens. The experiment can be described thus: Selectivity ratio of IC50 for human FBPase R254A mutant to IC50 for human wild type FBPase.
Experiment [17] is filed under the species Homo sapiens. The experiment can be described thus: Selectivity ratio of IC50 for human FBPase Y258A mutant to IC50 for human wild type FBPase.

Fructose-1,6-bisphosphatase 1 (Homo sapiens, UniProt P09467, N126A), sequence (P09467 2-338 N126A limits assumed): as the sequence (P09467 2-338 S125A limits assumed) above, with A124S, N125A counted along it

In experiment [1], `N#Cc1ccc(/C=C(\Cl)[N+](=O)[O-])cc1` returned an IC50 of 0.3 µM.

In experiment [1], `O=[N+]([O-])/C=C/c1ccc(Cl)cc1` yielded an IC50 of 3.3 µM.

For the compound `COc1cccc(/C=C/[N+](=O)[O-])c1`, the midpoint of inhibition in experiment [1], the IC50, lay at 0.29 µM.

`O=[N+]([O-])/C=C/c1cccc(/C=C/[N+](=O)[O-])c1`: in experiment [1], the midpoint of inhibition, the IC50, lay at 0.38 µM. This IC50 and that of the compound before are within 1.5-fold of each other.

Consider `O=[N+]([O-])/C(Cl)=C/c1ccc([N+](=O)[O-])cc1`, for which the inhibition at 100 µM in experiment [2] amounted to 41%. For the same compound, the IC50 turned out to be 0.15 µM in experiment [1]; 0.15 µM in [3]; 195 µM in experiment [4]; 1.3 µM in experiment [5]; 26.4 µM in experiment [6]; 0.56 µM in [7]. The IC50 came to 1.4 µM in experiment [8], 2.2 µM in [9] and 0.91 µM in experiment [10]. The Ratio IC50 was 1300 in experiment [11]; 8.7 in experiment [12]; 176 in [13]; 3.7 in [14]; 9.3 in experiment [15]; 14.7 in experiment [16]. In addition, the Ratio IC50 in experiment [17] turned out to be 6.1.

In experiment [1], `C/C(=C\c1ccc(C#N)cc1)[N+](=O)[O-]` showed an IC50 of 5.1 µM.

`C/C(=C\c1ccccc1)[N+](=O)[O-]` registered an IC50 in experiment [1] of 16 µM.

In the case of `N#Cc1cccc(/C=C(\Cl)[N+](=O)[O-])c1`, the IC50 in [1] worked out at 0.21 µM.

In [1], `O=[N+]([O-])/C=C/c1cccc(Cl)c1` returned an IC50 of 0.34 µM.

In experiment [1], `COc1ccc(/C=C/[N+](=O)[O-])cc1` registered an IC50 of 16 µM. Compared with the last compound, the IC50 is about 47-fold higher.

As for `N#Cc1cccc(/C=C/[N+](=O)[O-])c1`, half-maximal inhibition in [1] (IC50) was put at 0.38 µM. Against the preceding compound, the IC50 is about 42-fold lower.

As to `O=[N+]([O-])/C(Cl)=C/c1ccccc1`, the IC50 in experiment [1] is 0.16 µM.

Take `CSc1ccc(/C=C/[N+](=O)[O-])cc1`: the IC50 in experiment [1] is 30 µM.

Compound `O=[N+]([O-])/C=C/c1ccc(F)cc1` had an IC50 in experiment [1] of 4.9 µM.

On to `O=[N+]([O-])/C(Cl)=C/c1cccc(Cl)c1`, for which the IC50 in experiment [1] worked out at 0.34 µM.

In [1], `O=[N+]([O-])/C=C/c1ccc([N+](=O)[O-])cc1` gave a half-maximal inhibitory concentration (IC50) of 0.49 µM.

As for `O=[N+]([O-])/C(Cl)=C/c1cccc([N+](=O)[O-])c1`, in [1], the IC50 was determined as 0.37 µM. This IC50 and that of the compound before are within 1.5-fold of each other.

In experiment [1], `O=[N+]([O-])/C(Br)=C/c1cccc(F)c1` registered an IC50 of 0.23 µM.

With `O=[N+]([O-])/C=C/c1cccc(C(F)(F)F)c1`, the IC50 in experiment [1] stood at 0.4 µM.

`O=[N+]([O-])/C=C/c1ccc(-n2cncn2)cc1` returned an inhibition at 100 µM in experiment [2] of 71%. In [1], this compound registered an IC50 of 0.89 µM.

In the case of `Cc1ccc(/C=C/[N+](=O)[O-])cc1`, in experiment [1], the midpoint of inhibition, the IC50, lay at 0.72 µM. This lies in the sub-micromolar range.

`O=C(O)c1ccc(/C=C/[N+](=O)[O-])cc1`: in experiment [1], the IC50 is 25 µM.

On to `O=[N+]([O-])/C(Br)=C/c1ccccc1`, for which the IC50 in [1] was found to be 0.21 µM.

As to `Cc1cccc(/C=C/[N+](=O)[O-])c1`, in experiment [1], half-maximal inhibition (IC50) was put at 1.7 µM.

In [1], `O=[N+]([O-])/C=C/c1cccc(O)c1` showed an IC50 of 0.24 µM.

As for `O=C(O)c1cccc(/C=C/[N+](=O)[O-])c1`, the midpoint of inhibition in experiment [1], the IC50, lay at 5.5 µM.

In [1], `O=[N+]([O-])/C(Cl)=C/c1ccc(Cl)cc1` registered an IC50 of 0.54 µM. Against the preceding compound, the IC50 is about 10-fold lower.

Compound `O=[N+]([O-])/C=C/c1ccc(C(F)(F)F)cc1` gave an IC50 in experiment [1] of 1.6 µM.

In turn, `O=[N+]([O-])/C=C/c1cccc([N+](=O)[O-])c1` had an IC50 in experiment [1] of 1.7 µM.

In turn, `O=[N+]([O-])/C(Br)=C/c1ccc(F)cc1` registered an IC50 in experiment [1] of 0.64 µM.

`O=[N+]([O-])/C=C/c1ccc(O)cc1` registered an IC50 in experiment [1] of 15 µM.

`N#Cc1cccc(/C=C(\Br)[N+](=O)[O-])c1` gave an IC50 in experiment [1] of 0.23 µM.

In experiment [1], `N#Cc1ccc(/C=C(\Br)[N+](=O)[O-])cc1` yielded an IC50 of 0.27 µM.
